SMILES strings stand for the structures. Activity calls are given as the source filed them. The rule behind the calls is not given here.

Data set [1] has as its target Calcitonin gene-related peptide type 1 receptor (Homo sapiens) (UniProt Q16602). The data set is described as follows: (§1) Antagonist activity at CGRP receptor in human SK-N-MC cells assessed as inhibition of […]-induced cAMP production. The format is functional, cell-based. In outline:
(§2)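 Concentration-dependent inhibition of CGRP-stimulated cAMP production measured in SK-N-MC cells expressing the human CGRP receptor. Value reported as EC50.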
(In general: cAMP levels reflect the balance of adenylyl cyclase and phosphodiesterase activity.)

The target in data set [2] is T1, Cytochrome P450 3A4 (Homo sapiens, UniProt P08684). The data set is described as follows: (§3) Inhibition of CYP3A4 (unknown origin) using 7-benzyloxy-4-trifluoromethylcoumarin as substrate. The format is ADME.
The target in data set [3] is T1, Cytochrome P450 3A4. The data set is described as follows: Inhibition of CYP3A4 (unknown origin) using 7-benzyloxy-resorufin as substrate. In kind it is ADME.
In data set [4] the target is T2, Calcitonin gene-related peptide type 1 receptor (Homo sapiens, UniProt O60894+Q16602). The data set is described as follows: Binding affinity to CGRP receptor (unknown origin).
A short description of data set [5]: Plasma concentration in marmoset at 0.03 g/kg, sc after 60 mins. The format is ADME, organism-based, Callithrix jacchus. The following applies: 30 mg/kg. In outline:
(§4)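 Marmosets were anesthetized. Facial blood flow was raised by iv haCGRP (10 µg/kg) given at −30, 15, 60 and 105 min and read by laser Doppler flowmetry. The antagonist (racemate) was given SC at 0 min and compared with vehicle-treated animals, n = 5. Plasma levels were taken at 15, 60 and 105 min.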

Data set [6] can be described thus: Plasma concentration in marmoset at 0.03 g/kg, sc after 105 mins. In kind it is ADME, organism-based, Callithrix jacchus. The following applies: 30 mg/kg. In outline: as §4
The nature of data set [7]: Plasma concentration in marmoset at 0.03 g/kg, sc after 15 mins. The format is ADME, organism-based, Callithrix jacchus. The following applies: 30 mg/kg. In outline:
as §4

In data set [8] the test system is Callithrix jacchus. As to the kind of experiment: Inhibition of CGRP-induced increases in marmoset facial blood flow at 0.03 g/kg, sc after 60 to 105 mins by doppler flowmetry. In kind it is functional, organism-based. In outline:
as §4

Data set [9] concerns the target T3, Nuclear receptor subfamily 1 group I member 2 (Homo sapiens, UniProt O75469).
T3 sequence (O75469 whole entry): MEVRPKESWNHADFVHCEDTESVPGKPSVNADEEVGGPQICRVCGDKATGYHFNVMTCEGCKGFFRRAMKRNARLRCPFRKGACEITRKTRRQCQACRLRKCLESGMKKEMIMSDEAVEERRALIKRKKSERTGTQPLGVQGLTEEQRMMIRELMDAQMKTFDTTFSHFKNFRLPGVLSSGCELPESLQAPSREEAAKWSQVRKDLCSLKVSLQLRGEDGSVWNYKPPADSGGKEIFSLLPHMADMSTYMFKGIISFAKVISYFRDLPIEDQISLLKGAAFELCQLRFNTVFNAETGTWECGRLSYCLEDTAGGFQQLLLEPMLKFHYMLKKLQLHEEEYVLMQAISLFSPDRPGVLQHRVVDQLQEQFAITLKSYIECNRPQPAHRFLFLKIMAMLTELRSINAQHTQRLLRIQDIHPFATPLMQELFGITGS
The data set is described as follows: Activation of PXR (unknown origin).

Data set [10] deals with Salmonella typhimurium. As to the kind of experiment: Genotoxicity in Salmonella typhimurium by Ames test. In kind it is toxicity, organism-based. To be noted: salmonella enterica subsp. enterica serovar typhimurium. A general note: In the Ames test, an excess of revertant colonies over the control signals mutagenicity.
Data set [11] is described as follows: Tmax in rabbit at 0.6 mg/kg administered intranasally. The format is ADME, organism-based, Oryctolagus cuniculus. To be noted: in vivo, inhaled or intranasal. Set-up: dose 0.6 mg/kg. In outline:
(§5)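 Rabbits were dosed intranasally with a spray of a 10 mg/mL aqueous solution of the HCl salt, at 0.6 mg/kg. […] Intranasal bioavailability was derived from these plasma levels.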

Data set [12] can be described thus: Bioavailability in rabbit at 0.6 mg/kg administered intranasally. In kind it is ADME, organism-based, Oryctolagus cuniculus. To be noted: in vivo, inhaled or intranasal. In outline: as §5
A short description of data set [13]: Aqueous solubility of the compound at pH 4.0 to 6.2. The format is physicochemical. The following applies: aqueous solution.
Data set [14] in a line: Reversal of CGRP-induced dilation on human intracranial arteries. The format is functional, Artery. In outline: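 Ex vivo human intracranial artery rings were mounted between two wire hooks on a force transducer to record tone. Rings were precontracted with 10 mM KCl and fully dilated with 1 nM haCGRP. Dilation was then reversed by cumulative half-log additions of antagonist.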

The target of data set [15] is T2, Calcitonin gene-related peptide type 1 receptor. Described as §1. The format is functional, cell-based. In outline:
as §2

The target of data set [16] is CYP3A4 (Homo sapiens, UniProt P08684). Described as §3. In kind it is ADME. To be noted: probe 7-benzyloxy-4-trifluoromethylcoumarin.
CYP3A4, sequence (P08684 whole entry): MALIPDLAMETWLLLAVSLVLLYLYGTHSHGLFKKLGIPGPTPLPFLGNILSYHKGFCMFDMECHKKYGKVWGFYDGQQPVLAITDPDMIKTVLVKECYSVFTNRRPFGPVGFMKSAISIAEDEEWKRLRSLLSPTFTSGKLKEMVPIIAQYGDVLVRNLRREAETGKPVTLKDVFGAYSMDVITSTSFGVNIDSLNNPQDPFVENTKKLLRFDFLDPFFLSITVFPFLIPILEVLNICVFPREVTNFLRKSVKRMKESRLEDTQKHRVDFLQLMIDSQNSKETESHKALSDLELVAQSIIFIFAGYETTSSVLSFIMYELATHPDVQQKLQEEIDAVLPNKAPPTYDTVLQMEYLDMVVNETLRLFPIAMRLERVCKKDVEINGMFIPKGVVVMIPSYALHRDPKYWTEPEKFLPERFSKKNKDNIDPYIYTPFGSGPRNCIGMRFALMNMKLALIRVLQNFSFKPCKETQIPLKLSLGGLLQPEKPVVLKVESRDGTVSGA

T1 sequence (P08684 whole entry): as above
T2 sequence (Q16602 whole entry, one chain of several): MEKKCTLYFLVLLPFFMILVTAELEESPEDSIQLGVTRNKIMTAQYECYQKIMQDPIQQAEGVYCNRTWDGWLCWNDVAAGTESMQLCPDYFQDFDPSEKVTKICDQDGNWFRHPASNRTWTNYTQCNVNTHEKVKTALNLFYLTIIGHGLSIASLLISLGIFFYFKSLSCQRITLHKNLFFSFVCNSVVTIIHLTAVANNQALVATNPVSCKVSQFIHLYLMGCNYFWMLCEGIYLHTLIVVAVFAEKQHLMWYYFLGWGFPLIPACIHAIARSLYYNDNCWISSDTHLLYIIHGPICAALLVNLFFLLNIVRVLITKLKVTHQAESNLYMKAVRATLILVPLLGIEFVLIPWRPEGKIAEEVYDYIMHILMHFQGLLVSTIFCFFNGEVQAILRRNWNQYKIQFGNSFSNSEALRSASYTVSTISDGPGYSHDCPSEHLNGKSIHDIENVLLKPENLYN
Calcitonin gene-related peptide type 1 receptor (Homo sapiens), sequence (Q16602 whole entry): as the sequence (Q16602 whole entry, one chain of several) above

Turning to `Cc1cc(C[C@@H](NC(=O)N2CCC(N3Cc4ccccc4NC3=O)CC2)C(=O)N2CCC(N3CCCCC3)CC2)cc2nn[nH]c12`, in data set [1], the inhibition entry is “Active”.
For `Cc1cc(C[C@@H](NC(=O)N2CCC(N3Cc4ccccc4NC3=O)CC2)C(=O)N2CCC(N3CCCCC3)CC2)c(Cl)c2cn[nH]c12`, the inhibition entry in data set [1] is “Active”. Also, the IC50 – broadly, the concentration that gives 50% inhibition – stood at 3500 nM in data set [2] and 1600 nM in [3]. In addition, in [4], the Ki (as a rule, the dissociation constant of the complex between target and ligand, obtained from inhibition or displacement) came to 0.032 nM.
For the molecule `Cc1cc(C[C@@H](NC(=O)N2CCC(N3Cc4ccccc4NC3=O)CC2)C(=O)N2CCC(N3CCCCC3)CC2)cc2cn[nH]c12` [listing 1 of 2 here], the inhibition entry in data set [1] was “Active”.
Consider `N#Cc1cc(C[C@@H](NC(=O)N2CCC(N3Cc4ccccc4NC3=O)CC2)C(=O)N2CCC(N3CCCCC3)CC2)cc2oc(=O)[nH]c12`, for which the inhibition result in [1] was “Active”. For the same molecule, the Ki in [4] was determined as 11 nM.
For `O=C(N[C@H](Cc1cc2oc(=O)[nH]c2cc1Br)C(=O)N1CCC(N2CCCCC2)CC1)N1CCC(N2Cc3ccccc3NC2=O)CC1`, in data set [1], the inhibition result was “Active”. In data set [4], the Ki is 0.14 nM.
The corresponding values for `Cc1cc(C[C@H](NC(=O)N2CCC(N3Cc4ccccc4NC3=O)CC2)C(=O)N2CCC(N3CCCCC3)CC2)cc2cn[nH]c12` are “Active” and 27 nM.
Take `O=C(NC(Cc1cc(Cl)c2[nH]ncc2c1)C(=O)N1CCC(N2CCCCC2)CC1)N1CCC(N2Cc3ccccc3NC2=O)CC1` (racemic): the inhibition result in data set [1] was “Active”. In addition, the IC50 in data set [2] came to 13000 nM; in [3] it was 180 nM. In [4], the Ki came to 0.011 nM.
With `Cc1cc(CC(NC(=O)N2CCC(N3Cc4ccccc4NC3=O)CC2)C(=O)N2CCC(N3CCCCC3)CC2)cc2cn[nH]c12` (racemic), the concentration at 1 h in data set [5] was found to be 13 nM. In data set [6], the concentration at 1.75 h was 11 nM. In [7], this molecule registered a concentration at 0.25 h of 4.7 nM. Also, the inhibition result in [8] and in data set [1] was “Active” in each case. Further, the Ki in data set [4] was determined as 0.012 nM.
As to `Cc1cc(C[C@@H](NC(=O)N2CCC(N3Cc4ccccc4NC3=O)CC2)C(=O)N2CCC(N3CCCCC3)CC2)cc2cn[nH]c12.Cl`, the Activity entry in data set [9] is listed as “Not Active”; in [10], “Non-toxic”. For the same molecule, the Tmax (commonly the time from dosing to the highest level) in [11] was 10 min. Further, the bioavailability – broadly, dose-corrected exposure relative to a reference, in per cent – in data set [12] worked out at 42%. Further, the solubility (usually the dissolved amount per volume that the medium holds) in [13] is 13 mg/mL.
Regarding `Cc1cc(C[C@@H](NC(=O)N2CCC(N3Cc4ccccc4NC3=O)CC2)C(=O)N2CCC(N3CCCCC3)CC2)cc2[nH]nnc12`, the values for the IC50 in data set [2] and in [3] were over 40000 nM and 7300 nM, respectively. Moreover, the Ki in [4] was found to be 0.015 nM.
As for `CCc1cc(CC(NC(=O)N2CCC(N3Cc4ccccc4NC3=O)CC2)C(=O)N2CCC(N3CCCCC3)CC2)cc2cn[nH]c12` (racemic), the inhibition result in [1] is “Active”. The IC50 in data set [2] came out at 25000 nM; in data set [3] it was 450 nM. The Ki in data set [4] worked out at 0.005 nM.
Turning to `CC(C)c1cc(CC(NC(=O)N2CCC(N3Cc4ccccc4NC3=O)CC2)C(=O)N2CCC(N3CCCCC3)CC2)cc2cn[nH]c12` (racemic), the inhibition result in [1] was “Active”. The molecule also returned an IC50 in data set [3] of 370 nM. Besides, the Ki in [4] was found to be 0.22 nM.
For `O=C(N[C@H](Cc1cc2oc(=O)[nH]c2cc1Cl)C(=O)N1CCC(N2CCCCC2)CC1)N1CCC(N2Cc3ccccc3NC2=O)CC1`, the inhibition result in data set [1] was “Active”. Moreover, the IC50 in data set [2] is over 40000 nM; in data set [3] it was 5000 nM. In addition, the Ki in data set [4] came to 0.28 nM.
Taken in the same sequence, the figures for `O=C(N[C@H](Cc1cc(Br)c2[nH]c(=O)oc2c1)C(=O)N1CCC(N2CCCCC2)CC1)N1CCC(N2Cc3ccccc3NC2=O)CC1` were “Active”, over 40000 nM, 7200 nM and 0.023 nM.
As for `Cc1cc(C[C@@H](NC(=O)N2CCC(N3Cc4ccccc4NC3=O)CC2)C(=O)N2CCC(N3CCCCC3)CC2)cc2cn[nH]c12` [listing 2 of 2 here], the EC50 – broadly, the concentration needed to bring the measured effect to its halfway point – in data set [14] amounted to 0.05 nM; in [15] it was 0.017 nM. The Ki in data set [4] was found to be 0.0073 nM.
On to `O=C(N[C@H](Cc1cc(Cl)c2[nH]c(=O)oc2c1)C(=O)N1CCC(N2CCCCC2)CC1)N1CCC(N2Cc3ccccc3NC2=O)CC1`, for which the inhibition entry in data set [1] was “Active”. For the same molecule, the IC50 in [2] is over 40000 nM; in [3], 17000 nM. Moreover, the Ki in data set [4] is 0.039 nM.
Taken in the same sequence, the figures for `O=C(N[C@H](Cc1cc(I)c2[nH]c(=O)oc2c1)C(=O)N1CCC(N2CCCCC2)CC1)N1CCC(N2Cc3ccccc3NC2=O)CC1` were “Active”, 32000 nM, 5500 nM and 0.055 nM.
The corresponding values for `CCc1cc(CC(NC(=O)N2CCC(N3Cc4ccccc4NC3=O)CC2)C(=O)N2CCC(N3CCCCC3)CC2)cc2c(C)n[nH]c12` (racemic) are “Active”, over 40000 nM, 6900 nM and 0.048 nM.
As to `O=C(N[C@H](Cc1ccc2[nH]ncc2c1)C(=O)N1CCC(N2CCCCC2)CC1)N1CCC(N2Cc3ccccc3NC2=O)CC1`, the EC50 in data set [14] was 1.2 nM. For the same molecule, the inhibition entry in data set [1] was “Active”. The molecule also returned an IC50 in data set [16] of over 40000 nM.

The values are drawn from ChEMBL document CHEMBL2331184, “The synthesis and SAR of calcitonin gene-related peptide (CGRP) receptor antagonists derived from tyrosine surrogates. Part 2” (Bioorg Med Chem Lett, 2013).
